Test results taken from ChEMBL document CHEMBL1145564, “Discovery of N-[(3R,5R)-1-azabicyclo[3.2.1]oct-3-yl]furo[2,3-c]pyridine-5-carboxamide as an agonist of the alpha7 nicotinic acetylcholine receptor: in vitro and in vivo activity” (Bioorg Med Chem Lett, 2008).
Values belong to the compound of their own block, whether it stands above or below them. Calls of active or inactive are those of the source. The calls are words filed in the database; no cut-off is given here.

Assays:
[1] = Metabolic stability in rat liver microsomes assessed as hepatic extraction ratio after 30 mins; assay type: ADME, Microsome
Procedure, shortened: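 Rat liver microsome incubation; stability reported as fraction of compound remaining after 30 min relative to t0 concentration.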

[2] = target: Neuronal acetylcholine receptor subunit alpha-7 (Rattus norvegicus, UniProt Q05941); assay: Displacement of [3H]MLA from alpha-7 nACh receptor in rat brain; assay type: tissue-based
Neuronal acetylcholine receptor subunit alpha-7 (Rattus norvegicus, UniProt Q05941), sequence (Q05941 whole entry): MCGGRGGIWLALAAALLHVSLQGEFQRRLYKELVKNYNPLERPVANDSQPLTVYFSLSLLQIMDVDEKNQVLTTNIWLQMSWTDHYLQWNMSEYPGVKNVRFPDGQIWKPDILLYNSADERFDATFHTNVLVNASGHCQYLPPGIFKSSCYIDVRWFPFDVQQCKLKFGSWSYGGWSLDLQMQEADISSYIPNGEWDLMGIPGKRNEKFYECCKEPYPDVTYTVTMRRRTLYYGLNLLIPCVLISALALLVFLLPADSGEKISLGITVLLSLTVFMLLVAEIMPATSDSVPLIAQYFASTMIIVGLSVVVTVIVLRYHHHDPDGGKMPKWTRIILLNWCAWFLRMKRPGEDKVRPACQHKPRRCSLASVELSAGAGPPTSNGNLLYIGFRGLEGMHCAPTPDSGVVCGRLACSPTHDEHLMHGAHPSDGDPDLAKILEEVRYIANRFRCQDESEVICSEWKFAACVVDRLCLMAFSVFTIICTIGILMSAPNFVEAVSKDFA
Procedure, shortened: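 Rat brain homogenate binding with [3H]MLA; individual Ki values, mean ± SEM reported when more than 3 measurements.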

[3] = target: T1, Neuronal acetylcholine receptor subunit alpha-7 (Homo sapiens, UniProt P36544); assay: Agonist activity at alpha7-5HT3 chimera expressed in human SH-EP1 cells by FLIPR assay; assay type: functional, cell-based
Target sequence in this assay (P36544 23-502 limits assumed): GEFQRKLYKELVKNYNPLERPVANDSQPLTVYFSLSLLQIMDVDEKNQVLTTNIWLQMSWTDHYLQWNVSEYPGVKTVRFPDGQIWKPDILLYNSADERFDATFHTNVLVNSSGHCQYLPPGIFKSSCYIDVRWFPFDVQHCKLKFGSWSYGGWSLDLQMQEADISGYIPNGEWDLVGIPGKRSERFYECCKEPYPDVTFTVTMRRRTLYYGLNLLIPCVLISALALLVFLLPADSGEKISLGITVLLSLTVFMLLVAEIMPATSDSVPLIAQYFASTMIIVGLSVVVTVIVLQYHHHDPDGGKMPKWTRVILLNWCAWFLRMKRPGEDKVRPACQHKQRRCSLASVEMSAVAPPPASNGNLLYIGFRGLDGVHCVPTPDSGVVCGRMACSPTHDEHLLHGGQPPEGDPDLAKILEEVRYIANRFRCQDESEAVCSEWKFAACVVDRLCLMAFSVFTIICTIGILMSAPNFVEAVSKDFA

[4] = Apparent permeability from apical to basolateral side in dog MDCK cells; assay type: ADME, cell-based, Canis lupus familiaris
Procedure, shortened: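 MDCK monolayer permeability measured apical to basolateral, expressed as Papp (x10^-6 cm/s).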

[5] = Ratio of drug level in brain to plasma in mouse at 10 mg/kg after 60 min; assay type: ADME, organism-based; design: dose 10 mg/kg
Procedure, shortened: (§1)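 Mouse brain uptake: brain and plasma concentrations after a 10 mg/kg dose, ratio taken at 5 and 60 min.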

[6] = Ratio of drug level in brain to plasma in mouse at 10 mg/kg after 5 mins; assay type: ADME, organism-based; design: dose 10 mg/kg; procedure, shortened: as §1
Brain [7] = assay: Drug level in rat brain at 0.01 mg/kg, sc; assay type: ADME, organism-based; design: dose 0.01 mg/kg, route subcutaneous; details: in vivo, read-out: Drug uptake
Procedure, shortened: (§2)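 Rats given amphetamine 1 mg/kg iv to disrupt gating, then test drug sc (0.01–1.0 mg/kg, n = 6-9). Gating is the conditioning/test EEG field potential ratio from paired tones at 0.5 Hz, monitored 30 min, expressed as % reversal. Brain and plasma levels taken about 37 min post-dose.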

Brain [8] = assay: Drug level in rat brain at 1 mg/kg, sc; assay type: ADME, organism-based; design: dose 1 mg/kg, route subcutaneous; details: in vivo, read-out: Drug uptake; procedure, shortened: as §2
Plasma [9] = assay: Drug level in rat plasma at 0.1 mg/kg, sc; assay type: ADME, organism-based; design: dose 0.1 mg/kg, route subcutaneous; details: in vivo; procedure, shortened: as §2
[10] = Clearance in Sprague-Dawley rat at 5 mg/kg, po; assay type: ADME, organism-based; design: dose 5 mg/kg, route oral; details: in vivo
Procedure, shortened: (§3)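 Sprague-Dawley rats given a single 5.0 mg/kg oral dose; pharmacokinetic parameters derived from plasma.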

hERG (KCNH2) = hERG (KCNH2) (Homo sapiens, UniProt Q12809); assay: Inhibition of human ERG expressed in HEK293 cells at 20 uM; assay type: cell-based; details: HEK293 cells that express hERG
hERG (KCNH2), sequence (Q12809 whole entry): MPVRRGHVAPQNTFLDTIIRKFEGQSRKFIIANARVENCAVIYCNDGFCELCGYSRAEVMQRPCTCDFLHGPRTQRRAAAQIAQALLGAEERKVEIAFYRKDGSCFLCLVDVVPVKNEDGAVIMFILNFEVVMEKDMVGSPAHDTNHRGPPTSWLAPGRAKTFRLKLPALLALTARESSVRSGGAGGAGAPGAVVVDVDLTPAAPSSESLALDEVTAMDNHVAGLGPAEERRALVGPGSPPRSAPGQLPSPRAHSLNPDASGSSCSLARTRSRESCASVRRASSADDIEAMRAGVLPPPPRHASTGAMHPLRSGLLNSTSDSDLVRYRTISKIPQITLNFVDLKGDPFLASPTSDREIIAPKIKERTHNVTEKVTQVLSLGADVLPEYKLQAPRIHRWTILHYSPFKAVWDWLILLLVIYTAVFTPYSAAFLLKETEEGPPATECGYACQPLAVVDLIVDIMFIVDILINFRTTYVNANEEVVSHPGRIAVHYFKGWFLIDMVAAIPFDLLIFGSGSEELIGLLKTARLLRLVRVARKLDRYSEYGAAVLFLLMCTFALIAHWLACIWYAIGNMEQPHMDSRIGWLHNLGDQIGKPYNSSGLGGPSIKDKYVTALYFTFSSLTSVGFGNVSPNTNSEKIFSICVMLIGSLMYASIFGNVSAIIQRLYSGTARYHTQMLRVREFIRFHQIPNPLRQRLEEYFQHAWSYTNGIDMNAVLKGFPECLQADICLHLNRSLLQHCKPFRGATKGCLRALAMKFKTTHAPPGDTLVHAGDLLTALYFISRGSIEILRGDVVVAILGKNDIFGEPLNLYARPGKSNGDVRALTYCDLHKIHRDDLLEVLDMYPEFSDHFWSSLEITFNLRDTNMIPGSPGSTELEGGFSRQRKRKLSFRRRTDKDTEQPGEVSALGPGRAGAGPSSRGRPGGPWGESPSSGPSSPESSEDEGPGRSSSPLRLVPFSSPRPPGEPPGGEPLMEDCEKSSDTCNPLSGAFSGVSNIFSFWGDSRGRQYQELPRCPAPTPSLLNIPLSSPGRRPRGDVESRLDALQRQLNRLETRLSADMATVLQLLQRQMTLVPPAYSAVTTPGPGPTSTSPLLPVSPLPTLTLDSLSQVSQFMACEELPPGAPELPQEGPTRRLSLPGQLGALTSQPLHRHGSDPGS
Procedure, shortened: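 Patch-clamp on hERG current (IKr) in HEK cells; percent inhibition at 20 µM; aqueous solubility checked by HPLC in pH 7 buffer.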

Rattus norvegicus [11] = assay: Volume of distribution at steady state in Sprague-Dawley rat at 5 mg/kg, po; assay type: ADME, organism-based; design: dose 5 mg/kg, route oral; details: in vivo; procedure, shortened: as §3
Rattus norvegicus [12] = assay: Reversal of amphetamine-induced auditory gating deficit in rat at 1 mg/kg, sc twice daily for 6 days; assay type: functional, organism-based; design: dose 1 mg/kg
Procedure, shortened: (§4)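 Rats dosed sc twice daily for 6 days with drug 1 mg/kg or 0.9% saline vehicle (n = 8). On day 7, amphetamine-induced gating deficit challenged with acute drug 1 mg/kg sc; brain and plasma exposures measured.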

[13] = target: T2, Muscarinic acetylcholine receptor M2 (Homo sapiens) (UniProt P08172); assay: Displacement of [3H]AF-DX384 from human muscarinic M2 receptor expressed in CHO cells at 10 uM; assay type: cell-based
T2 sequence (whole entry): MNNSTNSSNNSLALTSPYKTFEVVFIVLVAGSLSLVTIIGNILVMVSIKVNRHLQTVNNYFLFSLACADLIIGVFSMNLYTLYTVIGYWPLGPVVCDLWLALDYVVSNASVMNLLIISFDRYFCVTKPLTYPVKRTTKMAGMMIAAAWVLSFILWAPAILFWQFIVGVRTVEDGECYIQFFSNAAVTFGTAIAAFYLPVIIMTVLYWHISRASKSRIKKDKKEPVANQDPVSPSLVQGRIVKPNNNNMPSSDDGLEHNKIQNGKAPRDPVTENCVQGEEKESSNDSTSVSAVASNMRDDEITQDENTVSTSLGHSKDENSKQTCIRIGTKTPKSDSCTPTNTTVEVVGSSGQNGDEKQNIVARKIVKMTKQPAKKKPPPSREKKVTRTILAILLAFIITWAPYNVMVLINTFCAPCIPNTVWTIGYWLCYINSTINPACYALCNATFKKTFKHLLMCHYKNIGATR
Procedure, shortened: (§5)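 Human muscarinic receptors in transfected CHO cells; radioligands [3H]pirenzepine (M1), [3H]AF-DX 384 (M2), [3H]DAMP (M3); percent block at 10 µM.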

[14] = target: T1, Neuronal acetylcholine receptor subunit alpha-7; assay: Displacement of [3H]MLA from alpha-7 nACh receptor in human IMR32 cells; assay type: cell-based, IMR-32
Target sequence in this assay (P36544 whole entry): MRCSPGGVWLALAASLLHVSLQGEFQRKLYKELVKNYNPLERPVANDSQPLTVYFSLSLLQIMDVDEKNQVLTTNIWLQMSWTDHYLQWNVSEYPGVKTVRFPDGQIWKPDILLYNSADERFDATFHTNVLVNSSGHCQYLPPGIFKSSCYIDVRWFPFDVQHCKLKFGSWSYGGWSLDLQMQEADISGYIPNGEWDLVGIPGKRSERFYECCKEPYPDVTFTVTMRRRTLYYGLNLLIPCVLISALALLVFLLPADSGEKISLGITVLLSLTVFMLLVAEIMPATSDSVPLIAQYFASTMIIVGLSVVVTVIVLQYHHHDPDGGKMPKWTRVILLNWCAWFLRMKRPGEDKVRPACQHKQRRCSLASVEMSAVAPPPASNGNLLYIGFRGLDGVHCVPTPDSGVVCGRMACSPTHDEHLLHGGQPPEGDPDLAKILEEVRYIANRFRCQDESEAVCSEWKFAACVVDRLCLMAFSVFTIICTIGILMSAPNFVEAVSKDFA

[15] = Drug level in rat brain at 1 mg/kg, sc twice daily for 6 days; assay type: ADME, organism-based; design: dose 1 mg/kg, route subcutaneous; details: read-out: Drug uptake; procedure, shortened: as §4
Plasma [16] = assay: Drug level in rat plasma at 0.01 mg/kg, sc; assay type: ADME, organism-based; design: dose 0.01 mg/kg, route subcutaneous; details: in vivo; procedure, shortened: as §2
[17] = Toxicity in dog ECG model assessed as drug level causing no observable adverse effects; assay type: organism-based, Canis lupus familiaris; details: in vivo, read-out: Activity
Procedure, shortened: (§6)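 Acute dog ECG cardiovascular safety study; no-observable-adverse-effect dose set, with Cmax measured at that dose.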

[18] = Drug level in rat plasma at 1 mg/kg, sc twice daily for 6 days; assay type: ADME, organism-based; design: dose 1 mg/kg, route subcutaneous; procedure, shortened: as §4
[19] = target: Muscarinic acetylcholine receptor M3 (Homo sapiens) (UniProt P20309); assay: Displacement of [3H]DAMP from human muscarinic M3 receptor expressed in CHO cells at 10 uM; assay type: cell-based; procedure, shortened: as §5
Muscarinic acetylcholine receptor M3 (Homo sapiens), sequence (P20309 whole entry, looked up): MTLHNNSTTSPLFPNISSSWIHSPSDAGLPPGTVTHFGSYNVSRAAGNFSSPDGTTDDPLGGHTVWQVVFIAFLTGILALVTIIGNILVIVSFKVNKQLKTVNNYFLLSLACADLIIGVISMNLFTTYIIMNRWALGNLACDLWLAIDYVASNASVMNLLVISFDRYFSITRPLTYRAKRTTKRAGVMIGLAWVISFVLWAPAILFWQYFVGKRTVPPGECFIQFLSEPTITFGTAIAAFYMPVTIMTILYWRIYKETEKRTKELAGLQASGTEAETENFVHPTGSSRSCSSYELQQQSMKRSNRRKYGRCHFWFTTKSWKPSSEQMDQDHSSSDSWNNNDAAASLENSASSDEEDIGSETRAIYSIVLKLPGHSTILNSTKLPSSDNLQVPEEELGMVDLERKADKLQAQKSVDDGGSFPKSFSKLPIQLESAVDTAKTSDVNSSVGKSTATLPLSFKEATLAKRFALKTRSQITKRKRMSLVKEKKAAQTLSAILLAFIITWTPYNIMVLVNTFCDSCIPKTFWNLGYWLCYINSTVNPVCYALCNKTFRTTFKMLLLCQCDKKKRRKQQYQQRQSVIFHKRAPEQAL

[20] = Metabolic stability in human liver microsomes assessed as half life; assay type: ADME, Microsome
[21] = target: T3, 5-hydroxytryptamine receptor 3A (Rattus norvegicus, UniProt P35563); assay: Binding affinity to rat 5HT3 receptor
T3 sequence (P35563 whole entry): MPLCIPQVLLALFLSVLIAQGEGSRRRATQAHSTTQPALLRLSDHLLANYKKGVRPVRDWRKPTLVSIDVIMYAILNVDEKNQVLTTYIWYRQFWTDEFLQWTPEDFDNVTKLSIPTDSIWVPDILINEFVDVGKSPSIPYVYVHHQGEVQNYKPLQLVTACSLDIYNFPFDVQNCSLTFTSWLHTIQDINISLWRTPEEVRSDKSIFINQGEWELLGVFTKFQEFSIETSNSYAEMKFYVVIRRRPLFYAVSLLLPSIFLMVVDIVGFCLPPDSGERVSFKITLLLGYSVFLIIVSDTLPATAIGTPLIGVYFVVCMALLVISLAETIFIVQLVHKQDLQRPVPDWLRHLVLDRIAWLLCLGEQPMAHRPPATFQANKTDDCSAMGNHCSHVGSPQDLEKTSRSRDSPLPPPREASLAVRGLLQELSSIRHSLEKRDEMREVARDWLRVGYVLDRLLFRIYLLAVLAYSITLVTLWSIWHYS

[22] = Oral bioavailability in Sprague-Dawley rat at 5 mg/kg; assay type: ADME, organism-based; details: in vivo; procedure, shortened: as §3
Plasma [23] = assay: Drug level in rat plasma at 1 mg/kg, sc; assay type: ADME, organism-based; design: dose 1 mg/kg, route subcutaneous; details: in vivo; procedure, shortened: as §2
Brain [24] = assay: Drug level in rat brain at 0.1 mg/kg, sc; assay type: ADME, organism-based; design: dose 0.1 mg/kg, route subcutaneous; details: in vivo; procedure, shortened: as §2
Rattus norvegicus [25] = assay: Reversal of amphetamine-induced auditory gating deficit in sc dosed rat auditory sensory gating model; assay type: functional; procedure, shortened: as §2
[26] = Half life in Sprague-Dawley rat at 5 mg/kg, po; assay type: ADME, organism-based; design: dose 5 mg/kg, route oral; details: in vivo; procedure, shortened: as §3
[27] = target: Neuronal acetylcholine receptor; alpha4/beta2 (Rattus norvegicus) (UniProt P09483+P12390); assay: Displacement of [3H][…] from alpha-4-beta-2 nACh receptor in rat brain at 1 uM; assay type: tissue-based
Procedure, shortened: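 Rat brain homogenate binding using [3H][…]; percent block at 1 µM.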

[28] = target: T4, Muscarinic acetylcholine receptor M1 (Homo sapiens) (UniProt P11229); assay: Displacement of [3H]pirenzepine from human muscarinic M1 receptor expressed in CHO cells at 10 uM; assay type: cell-based; procedure, shortened: as §5
T4 sequence (whole entry): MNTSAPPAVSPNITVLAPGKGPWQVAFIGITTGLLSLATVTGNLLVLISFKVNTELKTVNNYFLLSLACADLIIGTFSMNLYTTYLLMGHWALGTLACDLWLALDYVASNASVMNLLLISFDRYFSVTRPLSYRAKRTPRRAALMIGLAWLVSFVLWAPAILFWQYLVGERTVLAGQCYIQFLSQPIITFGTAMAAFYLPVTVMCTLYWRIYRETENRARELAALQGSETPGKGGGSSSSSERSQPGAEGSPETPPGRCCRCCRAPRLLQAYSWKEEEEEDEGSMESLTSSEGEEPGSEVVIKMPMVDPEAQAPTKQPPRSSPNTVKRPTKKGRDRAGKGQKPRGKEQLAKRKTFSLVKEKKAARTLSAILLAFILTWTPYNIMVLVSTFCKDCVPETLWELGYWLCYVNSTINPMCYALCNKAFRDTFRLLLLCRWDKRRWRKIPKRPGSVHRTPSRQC

[29] = Drug level in rat plasma at 0.24 mg/kg, iv after 30 mins; assay type: ADME, organism-based; design: dose 0.24 mg/kg, route intravenous
[30] = Cmax in dog ECG model; assay type: ADME, organism-based, Canis lupus familiaris; details: in vivo; procedure, shortened: as §6

Structure (SMILES): O=C(N[C@@H]1C[C@H]2CCN(C2)C1)c1cc2sccc2cn1
- hepatic extraction ratio at 0.5 h [1]: 0.71
- Ki [2]: 7 nM
- EC50 [3]: 70 nM

- hepatic extraction ratio at 0.5 h [1]: < 0.27
- Ki [2]: 6.2 nM
- Papp A→B [4]: 3.8 ×10⁻⁶ cm/s
- EC50 [3]: 81 nM
- Kp at 1 h [5]: 1.15
- Kp at 5 min [6]: 0.27
Structure (SMILES): O=C(N[C@@H]1C[C@H]2CCN(C2)C1)c1ccc2occc2c1

Structure (SMILES): O=C(N[C@@H]1C[C@H]2CCN(C2)C1)c1ccc2ncsc2c1
- hepatic extraction ratio at 0.5 h [1]: < 0.27
- Ki [2]: 21 nM
- Papp A→B [4]: 0.2 ×10⁻⁶ cm/s
- EC50 [3]: 182 nM
- Kp at 1 h [5]: 0.33
- Kp at 5 min [6]: 0.02

Structure (SMILES): O=C(N[C@@H]1C[C@H]2CCN(C2)C1)c1ccc(Cl)cc1
- hepatic extraction ratio at 0.5 h [1]: 0.37
- EC50 [3]: 190 nM

Structure (SMILES): O=C(N[C@@H]1C[C@H]2CCN(C2)C1)c1cc2ccoc2cn1
- concentration (Brain [7]): 5.3 nM
- Ki [2]: 2.9 nM
- Papp A→B [4]: 21 ×10⁻⁶ cm/s
- concentration (Brain [8]): 1200 nM
- concentration (Plasma [9]): 60 nM
- CL/F [10]: 72 mL/min/kg
- inhibition at 20 µM (hERG (KCNH2)): 25%
- EC50 [3]: 46 nM
- Vdss (Rattus norvegicus [11]): 2.4 L/kg
- Activity (Rattus norvegicus [12]): Active
- Activity [13]: 25%
- Ki [14]: 9 nM
- concentration at 144 h [15]: 350 nM
- concentration (Plasma [16]): 12 nM
- NOAEL [17]: 40 mg/kg
- Kp at 1 h [5]: 1.88
- concentration at 144 h [18]: 490 nM
- Activity [19]: 15%
- half-life [20]: > 120 min
- Ki [21]: 350 nM
- bioavailability [22]: 40%
- concentration (Plasma [23]): 1100 nM
- concentration (Brain [24]): 47 nM
- Activity (Rattus norvegicus [25]): Dose-dependent effect
- minimal effective dose (Rattus norvegicus [25]; read-out: MED): 0.1 mg/kg
- half-life [26]: 48 min
- Activity [27]: < 1%
- Activity [28]: 16%
- Kp at 5 min [6]: 1.52
- concentration at 0.5 h [29]: 130 nM
- Cmax [30]: 22000 nM
